UBC13 polyUb: human UBC13 polyubiquitination inhibition | inhibition, % at 20 µM | AID 485273 | P61088 | 0.47% of 330,000 active | UBC13 polyubiquitin chain formation, TR-FRET; in the data active means inhibition above about 45%, passing the limit was not always enough; inconclusive means no clear call, values can overlap the other calls
ANO1 block: blocks the mouse calcium-activated chloride channel TMEM16A | normalized B-score (activity score, 25-100; higher = stronger inhibition) at 10 µM | 1.2% of 310,000 active | HEK293 TMEM16A/YFP iodide influx fluorescence, ionomycin | Q8BHY3 | AID 588511;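 active means ratio plate-corrected score three or more library SD toward inhibition, starting fluorescence score within five deviations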;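 further: score derived from kinetic fluorescence span divided by baseline fluorescence per well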
Apaf-1 inh: blocks human Apaf-1 apoptosome activity; AID 489030; O14727; 0.71% of 330,000 active; reconstituted apoptosome caspase-3 activity, DEVD-Rh110 fluorescence; inhibition, % at 20 µM; active means inhibition of at least 40% at 20 µM
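System: reconstituted apoptosome with Apaf-1, cytochrome c, caspase-9, procaspase-3, dATP; Signal: Rh110 fluorescence intensity; Schedule: 30 min compound preincubation, 50 min activation, room temperature; Reagent: cytochrome c trigger plus (Z-DEVD)2-Rh110 caspase-3 substrate.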
ANO1 activ: mouse TMEM16A channel activation, primary screen | B-score at 10 µM | Q8BHY3 | 0.3% of 340,000 active | HEK293 TMEM16A/YFP-H148Q/I152L, iodide quench fluorescence; active compounds read low;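 active means fluorescence-ratio B-score plate-corrected deviation score at least 3 library SD below zero, with starting fluorescence score within 5 deviations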;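 further: channel opened by trigger with iodide after compound preincubation; score built on the fluorescence ratio of max minus min over baseline; more negative score means more quench and so TMEM16A activation or potentiation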
FID counter: counter-screen for HCV NS3 helicase inhibitors: DNA intercalator displacement. DNA fluorescent intercalator displacement, fluorescence. inhibition, % at 7.9 µM. 0.17% of 290,000 active; in the data active means inhibition above about 37%;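 further: higher means more ethidium bromide displaced from hairpin DNA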
Casp3 counter: inhibits human caspase-3 in UBC13 counter-screen; shares compounds with UBC13 polyUb; Recombinant caspase-3, Caspase-Glo 3/7 luminescence, 60 min; inhibition, % at 20 µM; 4% of 1,400 active;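 active means mean inhibition across replicates above about 26%, limit read from the data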
UBC13 conf: human UBC13 polyubiquitin inhibition, confirmed | shares compounds with UBC13 polyUb | UBC13 polyubiquitination, TR-FRET, biochemical | inhibition, % at 10 µM | 68% of 1,400 active; in the data active means inhibition above about 45%; inconclusive means no clear call, values can overlap the other calls
Each line names hits and unclear results; the compound was inactive in the other large screens (follow-up assays come after a bar, where shown). Only some compounds are listed: those with a hit (about 2.4% of all), similar ones and a draw of the others.

CCCCN(CC)CCNC(=O)c1cc2c(=O)n(C)c3ccccc3c2s1	UBC13 polyUb 70 | Casp3 counter inactive | UBC13 conf 80
CCc1ccc(OCc2ccc(C(=O)O)o2)cc1	none
CC(C)NC(=S)N=Nc1c(O)[nH]c2ccc(C(C)C)cc12	UBC13 polyUb 65 | Casp3 counter inactive | UBC13 conf 74
C=CCNc1oc(Cc2cccc3ccccc23)nc1C#N	none
Cc1cccc(N2C(=O)c3ccc(C(=O)Nc4ccccn4)cc3C2=O)c1	none
Cc1cccc(OCCn2c(=S)[nH]c3ccccc32)c1	none
COc1ccccc1NC(=O)c1c(N=Cc2c(O)ccc3ccccc23)cnn1C	UBC13 polyUb 57.6 | Casp3 counter inactive | UBC13 conf 66.1
CC(=O)Nc1ccc2c(c1)C(=O)N(c1cccc(C)c1)C2=O	UBC13 polyUb 46 | Casp3 counter inactive | UBC13 conf inactive
Cc1ccc(C(=O)NNC(=O)c2nn(-c3ccc(F)cc3)ccc2=O)cc1	UBC13 polyUb 77 | Casp3 counter inactive | UBC13 conf 96
C/C(=N/NC(=O)c1ccc(C(C)(C)C)cc1)c1ccccn1	UBC13 polyUb 51 (no result: FID counter) | Casp3 counter 61 | UBC13 conf 101
CCCCCN=C(N)N/N=C/c1c[nH]c2ccc(OC)cc12	UBC13 polyUb 107, Apaf-1 inh 78 (no result: FID counter) | Casp3 counter inactive | UBC13 conf 111
O=C(N/N=C/c1ccccn1)c1ccc(N/N=C/c2ccccn2)cc1	none
CC(=O)Nc1cccc(-c2cc(-c3c(Cl)cccc3Cl)no2)c1	none
C#CCOCCOCCOCCNc1nc(N2CCOCC2)nc(N2CCN(C(=O)CCCCCCCCCCNC(=O)[C@H](CO)n3cc(CCCCCN)nn3)CC2)n1	UBC13 polyUb 61.5, Apaf-1 inh 43.5 (no result: FID counter) | Casp3 counter inactive | UBC13 conf inactive
C#CCOCCOCCOCCNc1nc(N2CCN(C(=O)CCCCCCCCCCNC(=O)[C@H](CCCCN)n3cc(CCCC(=O)O)nn3)CC2)nc(N2CCN(C(=O)CCCCCCCCCCNC(=O)[C@H](CCCCN)n3cc(CCCC(=O)O)nn3)CC2)n1	UBC13 polyUb 45.3 (no result: FID counter) | Casp3 counter inactive | UBC13 conf inactive
CC1=NN(c2ccccc2)C(=O)/C1=C/C=C/C=C/N(C)C	none
CSCCC(NC(=O)c1ccccc1Cl)C(=O)NNC(=O)c1csc(N2CCOCC2)n1 (configuration not stated)	UBC13 polyUb 50 (no result: FID counter) | Casp3 counter inactive | UBC13 conf 57
C#CCOCCOCCOCCNc1nc(N2CCN(C(=O)CCCCCCCCCCNC(=O)[C@H](CCCCN)n3cc(C)nn3)CC2)nc(N2CCN(C(=O)CCCCCCCCCCNC(=O)[C@@H]([C@H](C)CC)n3cc(CCCCCN)nn3)CC2)n1	UBC13 polyUb 125.5, ANO1 block 25, Apaf-1 inh 81.5, ANO1 activ -18.3 (no result: FID counter) | Casp3 counter inactive | UBC13 conf 127.8
O=C1NN(c2ccccc2)C(=O)/C1=C/c1ccc(-c2ccc(C(=O)O)cc2)o1	none
Cn1cccc1C(=O)C(=O)Nc1ccccc1	none
Cc1ccc(C)c(OCCC(=O)Nc2ccccc2C(=O)NC2CC2)c1	none (no result: ANO1 block, FID counter)
CC(C)c1ccc2[nH]c(O)c(N=NC(=O)c3cccc(S(=O)(=O)Nc4ccccc4Cl)c3)c2c1	none
Cc1c(CCOC(=O)CC23CC4CC(CC(C4)C2)C3)sc[n+]1CC(=O)c1ccccc1	UBC13 polyUb 47 | Casp3 counter inactive | UBC13 conf 52
COC(=O)C=C1CCC2C3CCC4=CC(=O)C(Br)CC4(C)C3C(=O)CC12C (configuration not stated)	none (no result: UBC13 polyUb, ANO1 block, Apaf-1 inh, FID counter)
Cn1cnnc1SCC(=O)NC1CCCN(Cc2ccccc2F)C1 (configuration not stated)	none
COc1ccc(C2=Nn3c(nnc3-c3ccccc3F)SC2)cc1OC1CCOC1 (configuration not stated)	UBC13 polyUb 46 (no result: ANO1 block, FID counter) | Casp3 counter inactive | UBC13 conf inactive
COCc1cc(C)nc(N/N=C/c2ccc(Cl)c(Cl)c2)c1C#N	none
Oc1[nH]c2ccc(Br)cc2c1N=NC(=S)NCC1CCCO1 (configuration not stated)	UBC13 polyUb 79 | Casp3 counter inactive | UBC13 conf 97
CN(CCO)c1nc(N)c(C#N)c(CC#N)c1C#N	none
CCOc1cc(/C=C2/C(=N)N3N=C(CC)SC3=NC2=O)ccc1OC(=O)c1ccco1	none
COc1ccc(Cl)cc1/C=N/NC(=O)c1c(-c2ccccc2)noc1C	UBC13 polyUb 55.8 | Casp3 counter inactive | UBC13 conf inactive
CCc1ccc(Nc2n[n+](-c3ccccc3)c(-c3c(Cl)cccc3Cl)s2)cc1	UBC13 polyUb 46.5, ANO1 block 100, Apaf-1 inh 43.6, ANO1 activ -8.08 | Casp3 counter inactive | UBC13 conf inactive
Cc1cccc2sc(N(CCN3CCOCC3)C(=O)CCS(=O)(=O)c3ccccc3)nc12	UBC13 polyUb 59 (no result: FID counter) | Casp3 counter inactive | UBC13 conf 79
CCc1ccc(Nc2n[n+](-c3ccccc3)c(/C=C/c3ccccc3)s2)cc1	UBC13 polyUb 69.9 (no result: ANO1 activ) | Casp3 counter inactive | UBC13 conf inactive
COc1ccc([C@@H]2[C@@H]3C(=O)N(C(C)(C)C)C(=O)[C@@H]3[C@]3(C)C(=O)N(c4cccc(F)c4)C(=O)N23)cc1	none
O=C1CSc2ccc(S(=O)(=O)CCC(=O)NC3CCCCC3)cc2N1	none
Oc1[nH]c2ccccc2c1N=NC(=S)NCC1CCCO1 (configuration not stated)	UBC13 polyUb 98 | Casp3 counter inactive | UBC13 conf 102
O=C(CCCc1ccccc1)N=C1SC2CS(=O)(=O)CC2N1c1ccccc1F (configuration not stated)	none
CC12CCC(C(=O)OC3CCCCC3)(OC1=O)C2(C)C (configuration not stated)	none
Cc1cc(C)c2[nH]c(O)c(N=NC(=S)NCC3CCCO3)c2c1 (configuration not stated)	UBC13 polyUb 91 | Casp3 counter inactive | UBC13 conf 94
Cn1c(=O)[nH]c2ccc([N+](=O)[O-])nc21	none
COC(=O)C(C(C)=O)C1=C/C(=N\S(=O)(=O)c2ccc(C)cc2)c2ccccc2C1=O (configuration not stated)	none
Cc1cccc(Nc2cc(C)c3c(O)cccc3n2)c1C	UBC13 polyUb 74.2 | Casp3 counter inactive | UBC13 conf 58.0
O=C(Nc1cccnc1)c1sc(Nc2ccccc2)nc1-c1ccccc1	UBC13 polyUb 48 | Casp3 counter inactive | UBC13 conf inactive
CC1=CC(C)(C)n2c(O)c(N=NC(N)=S)c3cc(C)cc1c32	UBC13 polyUb 57 | Casp3 counter inactive | UBC13 conf 52
COc1ccc(-n2c(COc3cccc4ccccc34)nnc2SCC(=O)NCc2ccco2)cc1	none
Cc1c(CCOC(=O)C23CC4(C)CC(C)(CC(C)(C4)C2)C3)sc[n+]1CC(=O)c1ccccc1	UBC13 polyUb 70 | Casp3 counter inactive | UBC13 conf 88
CCC(C)c1ccc(NC(=O)N2CCN(C(=O)C3CCCO3)CC2)cc1 (configuration not stated)	none
Cc1ccc(C(=O)NCCN2C3=NC[C@@H](Cc4ccccc4)N3C[C@H]2Cc2ccc(O)cc2)cc1Br	UBC13 polyUb 104 | Casp3 counter inactive | UBC13 conf 93
CCCCCc1cc(=O)oc2c(C(CCN(CC)CC)c3ccc(N(C)C)cc3)c(OC)cc(OC)c12 (configuration not stated)	UBC13 polyUb 80 (no result: FID counter) | Casp3 counter inactive | UBC13 conf inactive
COC(=O)c1ccc(-n2c(C)ccc2-c2ccccc2)cc1	none
CCOC(=O)Cn1c(=O)oc2cc(S(=O)(=O)N(C)c3cccc(C)c3)ccc21	none

Assay outcomes as filed in PubChem.
